Assay outcomes: PubChem, Broad Institute
Only some compounds are listed: those with a hit (about 2.4% of all), similar ones and a draw of the others.
INS-1E GSIS act – GLuc luminescence reporter in INS-1E cells, primary screen for activators of glucose-dependent secretion of insulin; AID 743287; activation, % at 16.6 µM; 370,000 tested, 0.61% active; INS-1E GLuc reporter insulin secretion, 2-3 h;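 active = lowest replicate activation of at least 40%, so every replicate reaches that level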
dFosB act – mouse delta FosB homodimer activation; P13346; purified delta FosB, TAMRA-CDK5 oligo fluorescence polarization; percent of positive-control signal above neutral wells; activation, % at 25 µM; 340,000 tested, 0.99% active; AID 493131;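 active = mean activation above about 17%, with every replicate also reaching it, limit read from the data, passing the limit was not always enough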
Env fusion inh – HIV envelope-mediated fusion inhibition; HeLa-JRFL Env/CEM21 cell fusion, luciferase; inhibition, % at 12.3 µM; 360,000 tested, 1.1% active;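 active = mean replicate inhibition score of at least 50 and every replicate individually at or above 50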
miR122 inh – blocks miR-122 activity in Huh7 sensor cells; Huh7 miR-122 Renilla luciferase sensor, 48 h; neutral wells = 0, positive control = 100; activation (reporter increase), % at 12.5 µM; 340,000 tested, 0.3% active;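 active = mean replicate activation score at least 90 and every replicate individually at or above 90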;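 note: higher luciferase means less miR-122 activity so hits act as miR-122 inhibitors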
Rtt109 Vps75 – C. albicans Rtt109 histone acetyltransferase inhibition; Q5AAJ8; purified Rtt109/Vps75, ThioGlo CoA-SH fluorescence, 4 h; inhibition, % at 34.9 µM; 330,000 tested, 0.16% active;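 active = inhibition of at least 50% in every replicate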
Target sequence (Q5AAJ8 whole entry, looked up): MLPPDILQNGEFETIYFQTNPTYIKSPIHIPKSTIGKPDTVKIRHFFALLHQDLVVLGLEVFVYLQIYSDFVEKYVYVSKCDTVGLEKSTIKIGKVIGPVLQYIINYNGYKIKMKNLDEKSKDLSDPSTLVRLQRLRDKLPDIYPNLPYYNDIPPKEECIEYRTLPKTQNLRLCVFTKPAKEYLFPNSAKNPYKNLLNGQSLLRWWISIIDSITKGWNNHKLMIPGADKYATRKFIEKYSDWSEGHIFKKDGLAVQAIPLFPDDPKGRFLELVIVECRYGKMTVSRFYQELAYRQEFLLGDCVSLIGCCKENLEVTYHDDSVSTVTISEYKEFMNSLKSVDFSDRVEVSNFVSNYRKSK
Cneo AK release – causes C. neoformans cell lysis; adenylate kinase release luminescence, 4 h; normalised: neutral wells 0, clomiphene wells 100; lysis activity, % at 15 µM; 360,000 tested, 0.2% active;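 active = mean lysis activity across replicates of at least 80%, whatever share of replicates individually reach that level; inactive = mean lysis activity below 80%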
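Material: C. neoformans cells; Schedule: 4 h static compound exposure, 37 °C, read 1 h post-reagent; Measured by: adenylate kinase release luminescence; Read-out: signal increase indicating cell lysis; Controls: Clomiphene as positive lysis control.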
Hits are given with their value; - = inactive; ? = inconclusive; . = not tested or not shown; [ ] = dose if it differs, or a comment.

SMILES	INS-1E GSIS act	dFosB act	Env fusion inh	miR122 inh	Rtt109 Vps75	Cneo AK release
Cc1cc(C)c2nc(N(CCCN(C)C)C(=O)c3ccc4c(c3)CCCC4)sc2c1	40.2	.	-	.	.	.
CCNC(=S)N/N=C/c1ccc(OCCOc2ccccc2C)cc1	137	-	-	-	-	-
C[C@@H]1CN([C@@H](C)CO)C(=O)c2cc(NS(=O)(=O)c3ccc(F)cc3)ccc2O[C@@H](C)CCCCO[C@H]1CN(C)S(=O)(=O)c1ccc(F)cc1	-	.	-	-	.	101.0
CC/C(=C\C1CCCCC1)C(NP(=O)(c1ccccc1)c1ccccc1)c1ccccc1 (configuration not stated)	-	-	107	-	-	-
Cc1ccc(NC(=O)CSc2nnc(NC(=O)C3CC3)s2)cc1C	-	-	-	-	-	-
NS(=O)(=O)c1ccc(NC(=S)N2CCN(c3ccc(Cl)c(Cl)c3)CC2)cc1	108	-	?	-	-	-
COc1ccc(CC(=O)OCC(=O)N2CCc3ccccc32)cc1OC	121	-	.	-	-	-
COc1ccc2c3c(n(C)c2c1)[C@@H](CO)N(Cc1ccc(Cl)cc1)CC31CN(CC2CC2)C1	-	.	.	.	.	.
O=C(CCN1C(=O)/C(=C/c2ccc(F)cc2)SC1=S)NC1CCS(=O)(=O)C1 (configuration not stated)	-	-	-	-	-	-
O=C(N/N=C/C=C/c1ccccc1)c1ccc(Br)cc1	.	-	.	-	-	-
CC1Cc2nc(SCC(=O)NCc3ccccc3)n(Cc3ccccc3)c(=O)c2S1 (configuration not stated)	-	-	71.6	-	-	-
CCC(=O)N1[C@H](CO)[C@@H](c2ccccc2)[C@@H]1CN(C(C)C)S(C)(=O)=O	-	.	.	-	.	-
CCC(=O)N[C@@H]1C=C[C@@H](CC(=O)NCCN2CCCCC2)O[C@H]1CO	-	.	-	.	.	-
COc1ccc2c3c([nH]c2c1)[C@H](CO)N(Cc1cccnc1)CC31CCN(C(=O)c2cccnc2)CC1	-	.	-	.	.	.
CN(C)c1nc(=NCc2cccs2)ss1	71.5	-	-	.	-	.
CO[C@H]1CN(C)C(=O)c2cc(NS(C)(=O)=O)ccc2OC[C@H](C)N(CC2CCCCC2)C[C@@H]1C	-	.	.	-	.	-
O=C(C[C@H]1C[C@H]2c3cc(NC(=O)Nc4ccccc4F)ccc3O[C@H]2[C@H](CO)O1)NCc1ccc2c(c1)OCO2	-	.	-	-	.	-
COc1ccc(-c2cc(=O)c3cc(O)ccc3o2)cc1	-	-	.	-	-	-
O=C(N[C@@H]1CC[C@H](CCNS(=O)(=O)c2ccc(F)cc2)O[C@H]1CO)c1cnccn1	-	.	-	.	.	-
C[C@@H]1CCCCO[C@H](CN(C)C(=O)C2CCCCC2)[C@H](C)CN([C@H](C)CO)C(=O)c2cc(NC(=O)NC3CCCCC3)ccc2O1	-	.	-	-	.	-
Cc1nc(NC2=NCN(CCCN3CCOCC3)CN2)nc2c(C)cccc12	.	32	.	-	-	-
O=C(CN(Cc1ccccc1F)S(=O)(=O)c1ccc(Cl)cc1)NCCC1=CCCCC1	.	-	69.3	-	-	-
CC(C)NC(=O)N(C)C[C@@H]1Oc2ccc(NC(=O)CCC(F)(F)F)cc2C(=O)N([C@H](C)CO)C[C@H]1C	-	.	.	-	.	-
O=C(c1ccccc1NS(=O)(=O)c1ccc([N+](=O)[O-])cc1[N+](=O)[O-])N1O[C@@H]2C=C[C@H]1C2	49	-	-	-	-	-
O=C(CC(c1ccccc1)c1ccco1)N1CCOCC1 (configuration not stated)	49	-	.	-	-	-
SMILES	INS-1E GSIS act	dFosB act	Env fusion inh	miR122 inh	Rtt109 Vps75	Cneo AK release
COc1ccccc1N1CCN(C(=O)c2ccc(Cn3c(=O)[nH]c4ccsc4c3=O)cc2)CC1	-	-	-	118.5	.	-
CCOC(=O)c1cc2sccc2n1CC(=O)N1CCc2ccccc21	-	-	62.3	-	-	-
COc1ccc(C(=O)Nc2ccc(NC(=O)c3cccs3)cc2)cc1[N+](=O)[O-]	-	-	-	.	-	.
C[C@H](CO)N1C[C@H](C)[C@H](CN(C)S(=O)(=O)c2ccccc2)Oc2ccc(NC(=O)NC3CCCCC3)cc2CC1=O	-	-	87	-	-	-
N#Cc1cnn2c(C(F)(F)F)cc(-c3ccccc3)nc12	44.1	-	-	.	-	-
O=C(Nc1cccnc1)c1cc2c(s1)-c1ccccc1OC2	-	-	-	-	-	-
Cc1cc(-n2c(C)cc(C(=O)CSc3ncnc4ccccc34)c2C)no1	.	-	51	-	-	-
O=C(CCCNS(=O)(=O)c1cccs1)N1CCN(c2cccc(Cl)c2)CC1	-	-	71	-	-	-
Cc1ccc(OCC(=O)c2cc(C)n(-c3ccccc3)c2C)c([N+](=O)[O-])n1	-	-	66.7	.	-	.
Cc1cccc(-c2ccc([C@H]3[C@H](CO)N4C(=O)CN(C(=O)c5cnccn5)C[C@@H]34)cc2)c1	-	.	.	.	.	.
Cc1cn(CC(C)C)c(=O)n(-c2ccccc2)c1=O	51	-	-	-	-	-
O=C(CSC1=Nc2ccccc2C2=NC(Cc3c[nH]c4ccccc34)C(=O)N12)NC1CCCCC1 (configuration not stated)	.	-	113.8	-	.	-
COc1ccccc1C#Cc1ccc2c(c1)O[C@H](CN(C)C(C)=O)[C@@H](C)CN([C@@H](C)CO)S2(=O)=O	-	.	-	-	.	-
O=C(c1ccc(Cl)cc1)N1CCCCC(Sc2nnc(-c3ccc4c(c3)OCO4)o2)C1=O (configuration not stated)	.	-	59.9	-	-	-
O=C(C[C@@H]1CC[C@H]2[C@@H](COC[C@H](O)CN2Cc2ccccc2)O1)N[C@@H]1CCN(Cc2ccccc2)C1	-	.	.	-	.	-
OCCCNC(=S)Nc1ccc(Oc2ccccc2)cc1	-	-	-	-	.	-
O=C1CN(Cc2ccccc2)C[C@@H]2[C@H](c3ccc(Br)cc3)[C@@H](CO)N12	-	.	.	.	.	.
O=C(C[C@H]1C[C@@H]2c3cc(NC(=O)C4CCC4)ccc3O[C@@H]2[C@@H](CO)O1)NCc1ccc2c(c1)OCO2	-	.	85.8[16.7 µM]	-	.	-
COc1ccc(-n2c(=S)[nH]c3cc(C(=O)NCc4ccco4)ccc3c2=O)cc1OC	-	-	-	-	-	-
COc1cc(Cl)ccc1S(=O)(=O)n1nc(C)cc1C	.	-	.	-	-	-
COc1ccc(CCN(C)c2ccc(S(=O)(=O)N3CCCC3)cn2)cc1OC	-	-	-	-	-	-
NC(c1csc(NC(=O)Nc2ccccc2)n1)C1CCCCC1 (configuration not stated)	-	.	57.0	-	.	-
